Laboratory results as given in ChEMBL document CHEMBL5058577, “EUbOPEN Chemogenomics Library 2 (Multiplex)” (2022).

Tested on: Fibroblast
Assay: Multiplex assay against human fibroblast
Format: toxicity, cell-based
Outline: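 Tubulin, mitochondrial-mass and membrane-permeability phenotypes are per cents of healthy-nucleus cells. Cells were gated by CellPathfinder machine learning into Hoechst high-intensity objects or normal cells, normal cells into healthy, pyknosed or fragmented nuclei, and pyknosed cells into mitotic or apoptotic. Before that, live cells stained at seeding with Hoechst33342, BioTracker Green Microtubule Cytoskeleton Dye, MitoTracker Red and Annexin V Alexa Fluor 680 were imaged on a CQ1 microscope at 37°C and 5% CO2 after compound addition.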

[1] = 12 h, 1 µM, compound concentration 1 uM, replicate 1
[2] = 12 h, 1 µM, compound concentration 1 uM, replicate 2
[3] = 12 h, 10 µM, compound concentration 10 uM, replicate 1
[4] = 12 h, 10 µM, compound concentration 10 uM, replicate 2
[5] = 24 h, 1 µM, compound concentration 1 uM, replicate 1
[6] = 24 h, 1 µM, compound concentration 1 uM, replicate 2
[7] = 24 h, 10 µM, compound concentration 10 uM, replicate 1
[8] = 24 h, 10 µM, compound concentration 10 uM, replicate 2
[9] = 48 h, 1 µM, compound concentration 1 uM, replicate 1
[10] = 48 h, 1 µM, compound concentration 1 uM, replicate 2
[11] = 48 h, 10 µM, compound concentration 10 uM, replicate 1
[12] = 48 h, 10 µM, compound concentration 10 uM, replicate 2

Compound: c1cc(OCCCN2CCCCC2)ccc1CN1CCCCC1 [JNJ-5207852]
- Population Apoptotic (%) [1]: 37%
- Population Fragmented Nuclei (%) [1]: 15%
- Population Healthy Nuclei (%) [1]: 64%
- Population Hoechst High Intensity Objects (%) [1]: 1%
- Population Membrane Permeable-Phenotype (%) [1]: 0%
- Population Mitochondria Different-Phenotype (%) [1]: 2%
- Population Mitotic Cells (%) [1]: 62%
- Population Normal (%) [1]: 98%
- Population Pyknosed Nuclei (%) [1]: 20%
- Population Tubulin-Different-Phenotype (%) [1]: 26%
- Total Cell Count [1]: 181
- Population Apoptotic (%) [2]: 26%
- Population Fragmented Nuclei (%) [2]: 24%
- Population Healthy Nuclei (%) [2]: 51%
- Population Hoechst High Intensity Objects (%) [2]: 7%
- Population Membrane Permeable-Phenotype (%) [2]: 8%
- Population Mitochondria Different-Phenotype (%) [2]: 5%
- Population Mitotic Cells (%) [2]: 73%
- Population Normal (%) [2]: 92%
- Population Pyknosed Nuclei (%) [2]: 23%
- Population Tubulin-Different-Phenotype (%) [2]: 49%
- Total Cell Count [2]: 153
- Population Apoptotic (%) [3]: 50%
- Population Fragmented Nuclei (%) [3]: 22%
- Population Healthy Nuclei (%) [3]: 68%
- Population Hoechst High Intensity Objects (%) [3]: 1%
- Population Membrane Permeable-Phenotype (%) [3]: 0%
- Population Mitochondria Different-Phenotype (%) [3]: 6%
- Population Mitotic Cells (%) [3]: 50%
- Population Normal (%) [3]: 98%
- Population Pyknosed Nuclei (%) [3]: 9%
- Population Tubulin-Different-Phenotype (%) [3]: 35%
- Total Cell Count [3]: 193
- Population Apoptotic (%) [4]: 43%
- Population Fragmented Nuclei (%) [4]: 36%
- Population Healthy Nuclei (%) [4]: 42%
- Population Membrane Permeable-Phenotype (%) [4]: 12%
- Population Mitochondria Different-Phenotype (%) [4]: 10%
- Population Mitotic Cells (%) [4]: 56%
- Population Pyknosed Nuclei (%) [4]: 20%
- Population Tubulin-Different-Phenotype (%) [4]: 60%
- Total Cell Count [4]: 114
- Population Apoptotic (%) [5]: 38%
- Population Fragmented Nuclei (%) [5]: 18%
- Population Healthy Nuclei (%) [5]: 66%
- Population Hoechst High Intensity Objects (%) [5]: 2%
- Population Membrane Permeable-Phenotype (%) [5]: 0%
- Population Mitochondria Different-Phenotype (%) [5]: 2%
- Population Mitotic Cells (%) [5]: 61%
- Population Normal (%) [5]: 97%
- Population Pyknosed Nuclei (%) [5]: 15%
- Population Tubulin-Different-Phenotype (%) [5]: 23%
- Total Cell Count [5]: 176
- Population Apoptotic (%) [6]: 33%
- Population Fragmented Nuclei (%) [6]: 28%
- Population Healthy Nuclei (%) [6]: 51%
- Population Hoechst High Intensity Objects (%) [6]: 5%
- Population Membrane Permeable-Phenotype (%) [6]: 5%
- Population Mitochondria Different-Phenotype (%) [6]: 6%
- Population Mitotic Cells (%) [6]: 66%
- Population Normal (%) [6]: 95%
- Population Pyknosed Nuclei (%) [6]: 19%
- Population Tubulin-Different-Phenotype (%) [6]: 55%
- Total Cell Count [6]: 160
- Population Apoptotic (%) [7]: 60%
- Population Fragmented Nuclei (%) [7]: 24%
- Population Healthy Nuclei (%) [7]: 65%
- Population Hoechst High Intensity Objects (%) [7]: 1%
- Population Membrane Permeable-Phenotype (%) [7]: 0%
- Population Mitochondria Different-Phenotype (%) [7]: 6%
- Population Mitotic Cells (%) [7]: 40%
- Population Normal (%) [7]: 99%
- Population Pyknosed Nuclei (%) [7]: 10%
- Population Tubulin-Different-Phenotype (%) [7]: 34%
- Total Cell Count [7]: 201
- Population Apoptotic (%) [8]: 41%
- Population Fragmented Nuclei (%) [8]: 45%
- Population Healthy Nuclei (%) [8]: 38%
- Population Hoechst High Intensity Objects (%) [8]: 5%
- Population Membrane Permeable-Phenotype (%) [8]: 4%
- Population Mitochondria Different-Phenotype (%) [8]: 13%
- Population Mitotic Cells (%) [8]: 58%
- Population Normal (%) [8]: 94%
- Population Pyknosed Nuclei (%) [8]: 15%
- Population Tubulin-Different-Phenotype (%) [8]: 67%
- Total Cell Count [8]: 118
- Population Apoptotic (%) [9]: 70%
- Population Fragmented Nuclei (%) [9]: 18%
- Population Healthy Nuclei (%) [9]: 63%
- Population Hoechst High Intensity Objects (%) [9]: 2%
- Population Membrane Permeable-Phenotype (%) [9]: 0%
- Population Mitochondria Different-Phenotype (%) [9]: 2%
- Population Mitotic Cells (%) [9]: 29%
- Population Normal (%) [9]: 97%
- Population Pyknosed Nuclei (%) [9]: 17%
- Population Tubulin-Different-Phenotype (%) [9]: 23%
- Total Cell Count [9]: 184
- Population Apoptotic (%) [10]: 44%
- Population Fragmented Nuclei (%) [10]: 32%
- Population Healthy Nuclei (%) [10]: 48%
- Population Hoechst High Intensity Objects (%) [10]: 4%
- Population Membrane Permeable-Phenotype (%) [10]: 5%
- Population Mitotic Cells (%) [10]: 55%
- Population Normal (%) [10]: 95%
- Population Pyknosed Nuclei (%) [10]: 18%
- Population Tubulin-Different-Phenotype (%) [10]: 50%
- Total Cell Count [10]: 160
- Population Apoptotic (%) [11]: 55%
- Population Fragmented Nuclei (%) [11]: 19%
- Population Healthy Nuclei (%) [11]: 70%
- Population Hoechst High Intensity Objects (%) [11]: 2%
- Population Membrane Permeable-Phenotype (%) [11]: 0%
- Population Mitochondria Different-Phenotype (%) [11]: 2%
- Population Mitotic Cells (%) [11]: 44%
- Population Normal (%) [11]: 97%
- Population Pyknosed Nuclei (%) [11]: 9%
- Population Tubulin-Different-Phenotype (%) [11]: 34%
- Total Cell Count [11]: 189
- Population Apoptotic (%) [12]: 30%
- Population Fragmented Nuclei (%) [12]: 48%
- Population Healthy Nuclei (%) [12]: 41%
- Population Hoechst High Intensity Objects (%) [12]: 3%
- Population Membrane Permeable-Phenotype (%) [12]: 5%
- Population Mitochondria Different-Phenotype (%) [12]: 11%
- Population Mitotic Cells (%) [12]: 69%
- Population Normal (%) [12]: 96%
- Population Pyknosed Nuclei (%) [12]: 10%
- Population Tubulin-Different-Phenotype (%) [12]: 66%
- Total Cell Count [12]: 132
